Reference: PMC7901021 (ACS chemical biology, 2021)
Blank lines part the entries; values can stand above or below the molecule they belong to.

How the values were obtained:
MONOMAC6 and NB4 cells = details: cited from earlier work
ALKBH5 [1] = target: T1, ALKBH5 (Homo sapiens, UniProt Q6P6C2); details: cited from earlier work
FTO [2] = target: T2, FTO (Homo sapiens, UniProt Q9C0B1); details: read-out: reported IC50 against FTO; cited from earlier work
[3] = precipitation in assay buffer; assay type: physicochemical; details: dose response could not be determined
[4] = test system: m6A and m6Am levels in GSCs; assay: quantification of m6A and m6Am by HPLC-MS/MS/MS; assay type: cell-based, human
[5] = test system: healthy human neural stem cells (hNSCs) neurospheres; assay: neurosphere formation assay; assay type: cell-based; details: 20 μM
Outline: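 Normal human neural stem cells were grown as neurospheres and treated with the test compound at 20 μM for 2 days. Neurospheres were imaged by bright field and sized by ImageJ, with more than 50 neurospheres per group. Comparisons by Student's t test.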

FTO [6] = target: T2, FTO; assay: steady-state inhibition kinetics; assay type: biochemical; details: vmax independent of inhibitor concentration; substrate 0-10 μM
[7] = test system: GSC-23 patient-derived GSC neurospheres; assay: neurosphere formation assay; assay type: cell-based, human; details: GSC-23, 20 μM, 2 days
Outline: (§1)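 Neurospheres of patient-derived glioblastoma stem cell lines, with normal human neural stem cells run alongside, were exposed to 20 μM test compound for 2 days. Wells were imaged by bright field, and neurosphere size was quantified by image analysis from more than 50 neurospheres per group. Groups were compared by Student's t test.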

[8] = test system: TS576 patient-derived GSC neurospheres; assay: neurosphere formation assay; assay type: cell-based, human; details: 2 days
[9] = test system: GBM-6 patient-derived GSC neurospheres; assay: neurosphere formation assay; assay type: cell-based, human; details: GBM-6, 20 μM, 2 days
Outline: as §1

FTO [10] = target: T2, FTO; assay: m6A7-Broccoli fluorescence enzymatic inhibition assay; assay type: biochemical; details: for preference for FTO over ALKBH5: FTO vs ALKBH5 IC50
[11] = test system: m6A mRNA levels in TS576 cells; assay: m6A dot blot assay of purified mRNA; assay type: cell-based, human; details: 30 μM, does not distinguish m6A and m6Am
Outline: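 TS576 patient-derived GSCs were treated with the test compound or DMSO, and mRNA was purified from them. m6A in the mRNA was assessed by dot blot. shControl versus shFTO knockdown in TS576 served as the reference for m6A change.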

ALKBH5 [12] = target: T1, ALKBH5; assay: m6A7-Broccoli fluorescence enzymatic inhibition assay; assay type: biochemical; details: for selectivity between FTO and ALKBH5 (in words): comparison of IC50 toward both demethylases
[13] = test system: orthotopically transplanted GSC tumors; details: cited from earlier work

T1 sequence (Q6P6C2 whole entry): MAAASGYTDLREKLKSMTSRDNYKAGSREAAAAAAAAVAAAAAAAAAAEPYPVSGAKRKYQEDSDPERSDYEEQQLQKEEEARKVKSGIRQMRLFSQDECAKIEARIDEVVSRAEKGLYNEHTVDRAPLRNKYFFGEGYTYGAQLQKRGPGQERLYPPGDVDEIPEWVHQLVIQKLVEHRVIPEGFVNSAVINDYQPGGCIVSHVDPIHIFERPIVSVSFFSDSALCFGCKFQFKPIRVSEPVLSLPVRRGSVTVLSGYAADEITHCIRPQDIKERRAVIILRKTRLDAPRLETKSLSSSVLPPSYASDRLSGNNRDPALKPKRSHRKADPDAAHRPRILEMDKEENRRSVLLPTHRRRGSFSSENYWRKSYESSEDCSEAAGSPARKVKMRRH
T2 sequence (Q9C0B1 whole entry): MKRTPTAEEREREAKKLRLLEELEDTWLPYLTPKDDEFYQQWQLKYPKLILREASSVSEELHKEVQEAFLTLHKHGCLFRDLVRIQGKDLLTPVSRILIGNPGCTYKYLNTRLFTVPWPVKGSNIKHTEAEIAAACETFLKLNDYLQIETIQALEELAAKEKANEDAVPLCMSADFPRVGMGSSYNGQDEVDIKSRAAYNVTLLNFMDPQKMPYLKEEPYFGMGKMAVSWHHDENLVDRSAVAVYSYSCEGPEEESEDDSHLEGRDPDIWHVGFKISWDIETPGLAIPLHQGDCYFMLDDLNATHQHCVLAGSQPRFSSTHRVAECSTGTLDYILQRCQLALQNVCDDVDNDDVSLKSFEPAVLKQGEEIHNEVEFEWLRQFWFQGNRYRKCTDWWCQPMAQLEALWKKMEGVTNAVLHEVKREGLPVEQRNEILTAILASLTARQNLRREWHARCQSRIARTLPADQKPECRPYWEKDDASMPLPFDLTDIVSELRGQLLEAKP

- precipitation in assay buffer [3]: significant precipitation
Structure (SMILES): COc1ncc(-c2cccc(OCc3ccccc3)c2)cn1 [FTO-03]

- size of neurospheres [5]: no alteration in neurosphere size
- mechanism of inhibition (FTO [6]): competitive mechanism of inhibition
- potency toward FTO relative to MA (FTO [10]; ratio of IC50 to MA (12.5 μM)): approximately 4 ×
Structure (SMILES): COc1ncc(-c2ccc3nc(N)sc3c2)cn1 [FTO-04]
- increase in m6A levels relative to DMSO control [4]: ~ 1.4 ×
- increase in m6Am levels relative to DMSO control [4]: ~ 3.2 ×
- size of neurospheres [7]: significantly decrease the size of neurospheres
- size of neurospheres ([8]; TS576, 20 μM): significantly decrease the size of neurospheres
- size of neurospheres vs vehicle control ([8]; TS576, 30 μM): significant reduction in size of the neurospheres
- size of neurospheres [9]: significantly decrease the size of neurospheres
- m6A mRNA levels relative to DMSO control (dot blot) [11]: increased

- preference for FTO over ALKBH5 (FTO [10]): ≥ 5 fold
- IC50 (ALKBH5 [12]): > 40 µM
- inhibition of ALKBH5 at the highest concentration measured (ALKBH5 [12]): no measurable inhibition
Structure (SMILES): COc1ccc2cc(-c3cncnc3)ccc2c1 [FTO-05]

- preference for FTO over ALKBH5 (FTO [10]): ≥ 5 fold
Structure (SMILES): COc1ncc(-c2ccc(CO)c(OC)c2)cn1 [FTO-06]

- inhibition of ALKBH5 at the highest concentration measured (ALKBH5 [12]): no measurable inhibition
Structure (SMILES): Cc1ccc2cc(-c3cncnc3)ccc2n1 [FTO-07]

- potency toward ALKBH5 over FTO (ALKBH5 [12]; ALKBH5 vs FTO IC50): ~10 times
Structure (SMILES): Nc1ncc(-c2cccc(Nc3ccccc3)c2)cn1 [FTO-09]
- selectivity between FTO and ALKBH5 (in words) (ALKBH5 [12]): distinct preference toward ALKBH5 over FTO

- preference for FTO over ALKBH5 (FTO [10]): ≥ 5 fold
- IC50 (ALKBH5 [12]): > 40 µM
- inhibition of ALKBH5 at the highest concentration measured (ALKBH5 [12]): no measurable inhibition
Structure (SMILES): COc1ccc2cc(-c3cnc(N)nc3)ccc2c1 [FTO-12]

- precipitation in assay buffer [3]: significant precipitation
Structure (SMILES): COCCNc1ncc(-c2ccc3cc(OC)ccc3c2)cn1 [FTO-15]

- inhibition of ALKBH5 at the highest concentration measured (ALKBH5 [12]): no measurable inhibition
Structure (SMILES): COCCNc1ncc(-c2ccc(OCc3ccccc3)cc2)cn1 [FTO-18]

- preference for FTO over ALKBH5 (FTO [10]): ≥ 5 fold
Structure (SMILES): COCCNc1ncc(-c2ccc(CO)c(OC)c2)cn1 [FTO-20]

Continued, molecule first:

Structure (SMILES): Cc1noc(C)c1-c1cc(Cl)c(Nc2ccccc2C(=O)O)c(Cl)c1 [FB23]
- cellular uptake (MONOMAC6 and NB4 cells): poor cellular uptake

Structure (SMILES): Cc1noc(C)c1-c1cc(Cl)c(Nc2ccccc2C(=O)NO)c(Cl)c1 [FB23–2]
- inhibition of FTO at 50 μM (stated as selectivity against ALKBH5) (ALKBH5 [1]): little to no inhibition
- cellular concentration relative to FB23 (MONOMAC6 and NB4 cells; MONOMAC6 and NB4 cells): 3−10 ×
- IC50 (FTO [2]): 2600 nM

Structure (SMILES): COc1ccc2cc(-c3cnc(OC)nc3)ccc2c1 [FTO-08]
- selectivity between FTO and ALKBH5 (in words) (ALKBH5 [12]): equivalent inhibitors toward both demethylases

Structure (SMILES): Nc1ncc(-c2ccc3cc(O)ccc3c2)cn1 [FTO-10]
- selectivity between FTO and ALKBH5 (in words) (ALKBH5 [12]): equivalent inhibitors toward both demethylases

Structure (SMILES): COc1ncc(-c2ccc3nc(C)ccc3c2)cn1 [FTO-11]
- selectivity between FTO and ALKBH5 (in words) (ALKBH5 [12]): equivalent inhibitors toward both demethylases

Structure (SMILES): Nc1ncc(-c2cccc(OCc3ccccc3)c2)cn1 [FTO-13]
- selectivity between FTO and ALKBH5 (in words) (ALKBH5 [12]): distinct preference toward ALKBH5 over FTO

Structure (SMILES): COCCNc1ncc(-c2ccc3nc(C)ccc3c2)cn1 [FTO-19]
- selectivity between FTO and ALKBH5 (in words) (ALKBH5 [12]): equivalent inhibitors toward both demethylases

Structure (SMILES): Cc1ccc(Cl)c(Nc2ccccc2C(=O)O)c1Cl [MA, meclofenamic acid]
- inhibition of FTO at 50 μM (stated as selectivity against ALKBH5) (ALKBH5 [1]): little to no inhibition
- lifespan ([13]; intracranial GSC xenograft mice): prolong lifespan
- tumor progression in vivo ([13]; orthotopically transplanted GSC tumors): prevented tumor progression in vivo
